Numbering of substitutions follows the chain as printed. “Also recorded” adds a separate entry of the source.
What was measured:
[1] = target: T1, EntB R196A isochorismatase (Escherichia coli, UniProt P0ADI4, R196A); experiment: EntB‐LDH coupled isochorismatase activity assay, EntB R196A; format: biochemical
T1 sequence (P0ADI4 1-285 R196A): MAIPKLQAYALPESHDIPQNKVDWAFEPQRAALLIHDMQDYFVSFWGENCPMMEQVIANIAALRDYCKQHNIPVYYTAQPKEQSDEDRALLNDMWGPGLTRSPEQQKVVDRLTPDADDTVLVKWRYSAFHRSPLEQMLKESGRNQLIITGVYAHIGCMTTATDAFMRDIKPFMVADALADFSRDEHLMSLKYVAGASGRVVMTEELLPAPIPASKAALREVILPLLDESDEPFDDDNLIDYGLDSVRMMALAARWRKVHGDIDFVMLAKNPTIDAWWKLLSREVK
Method in brief: (§1)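 His-tagged EntB (pCA24N, E. coli AG-1, IMAC-purified) at 0.10 μM was preincubated 10 min at RT with 1.50 unit/mL LDH and 350 μM NADH in 50 mM HEPES pH 8.0, 150 mM NaCl, 1 mM TCEP. Substrate was a ~3:2 chorismate:isochorismate mix made with EntC and 5 mM MgCl2 on ice for 20 min, then filtered. It was added at 6.2–73.9 μM, and OD340 loss was followed at 21°C. Test compound was at 0, 100, 250 or 400 μM. Km and Vmax came from Michaelis–Menten fits, and Ki from an Eadie–Hofstee slope replot.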

[2] = target: T2, EntB variant R196A (Escherichia coli, UniProt P0ADI4, R196A); experiment: Fluorescence anisotropy binding assay, EntB R196A; details: EntB R196A titrated into 2.00 μM 2,3‐DHB; apparent K D not determinable (no saturation)
T2 sequence (P0ADI4 1-285 R196A): T1 sequence (P0ADI4 1-285 R196A)

[3] = target: T3, EntB‐driven EntC reaction (Escherichia coli, UniProt P0ADI4); experiment: Isothermal titration microcalorimetry of the EntC–EntB coupled reaction; format: biochemical; details: 313 nM EntC, 1293 nM EntB, 0, 250, 500 μM DHB, 30°C
T3 sequence (P0ADI4 1-285): T1 sequence (P0ADI4 1-285 R196A) with A196R
Method in brief: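 The sample cell held 313 nM EntC with or without EntB (162–2587 nM). Two injections of 79 μM chorismate were given 10 min apart, stirring at 300 RPM. Integrated heats were corrected for buffer injection and chorismate dilution heats.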

[4] = target: T4, apo‐EntB (wild‐type EntB) (Escherichia coli, UniProt P0ADI4); experiment: Fluorescence anisotropy binding assay, wild-type EntB
T4 sequence (P0ADI4 1-285): T1 sequence (P0ADI4 1-285 R196A) with A196R
Method in brief: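 The test compound was held at 2 μM and purified protein was titrated in. Buffer was 50 mM HEPES pH 8.0, 150 mM NaCl, 1 mM TCEP, with 10 min preincubation at RT. Anisotropy was read at 21°C (ex 315 nm, em 437 nm, 10 nm slits), G-factor corrected, in triplicate. Apparent KD came from a one-site total-binding fit.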

[5] = test system: EntB; details: compared with 2,5‐DHB and 3,5‐DHB; ref Khalil & Pawelek, 2009; cited from earlier work
[6] = target: T5, wild‐type EntB isochorismatase (Escherichia coli, UniProt P0ADI4); experiment: EntB‐LDH coupled isochorismatase activity assay, wild-type EntB; format: biochemical; details: for Isochorismate apparent K m / V max: 0.1 μM EntB
T5 sequence (P0ADI4 1-285): T1 sequence (P0ADI4 1-285 R196A) with A196R
Method in brief: as §1

In the case of `O=C(O)c1cccc(O)c1O` [2,3‐DHB, 2,3‐dihydroxybenzoic acid], the IC50 [1] is reported as 692 µM, the “affinity relative to wild‐type EntB” value [2] is reported as “much lower affinity than wild‐type EntB” and the “effect on heat evolution (integrated reaction heats)” value [3] is reported as “suppression of integrated reaction heats; also recorded: heat evolution decreased in a DHB‐dependent manner”. For the same compound, the Kd [4] was 8.95 µM, the “quenching of EntB intrinsic fluorescence” value [5] was “able to specifically quench EntB fluorescence; also recorded: most strongly quenched” and the IC50 [6] was 360 µM. For the same compound, the “Isochorismate apparent K m” value ([6]; 100 μM 2,3‐DHB) was 16.24 ± 1.57 µM, the V max ([6]; 100 μM 2,3‐DHB) was 5.25 ± 0.17 µM/min and the “Isochorismate apparent K m” value ([6]; 250 μM 2,3‐DHB) was 22.12 ± 3.25 µM. For the same compound, the V max ([6]; 250 μM 2,3‐DHB) was 4.99 ± 0.52 µM/min, the “Isochorismate apparent K m” value ([6]; 400 μM 2,3‐DHB) was 32.55 ± 0.23 µM and the V max ([6]; 400 μM 2,3‐DHB) was 5.33 ± 0.05 µM/min. For the same compound, the mode of inhibition ([6]; Eadie–Hofstee plot, linear fits converge at the ordinate) was “competitive inhibition”.

Reference: publication PMC12096016 (Protein Science : A Publication of the Protein Society, 2025)
